# In the library only some 2% were active in any assay of this set; here they are far more common.
# CRFR2-BP ag: agonists of CRF-BP/CRF-R2 complex, primary screen, cell-based, HEK293, calcium dye fluorescence, uHTS; CRF-binding protein / CRF receptor 2 complex (human); calcium dye fluorescence (FLIPR); percent of saturating CRF peptide response; activation, % at 13.2 µM; 350,000 tested, 0.46% active;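 active means activation of at least 50%, plus an integration ratio under a set limit after plate pattern correction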;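 further: plate controls were neutral control wells without compound for no effect and CRF at EC100 for full effect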
# TRPN1 ag: zebrafish TRPN1 channel agonists, primary screen, cell-based, HEK293, calcium fluorescence. transient receptor potential cation channel N1 (TRPN1/NompC), Danio rerio. HEK293 zebrafish TRPN1-YFP, Fluo-8 calcium fluorescence; 100% = response to 87 µM carbachol. activation, % at 3 µM. 220,000 tested, 0.18% active;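 active means activation above its plate's cutoff, the mean activation of test wells on that plate plus 3 SD, cut at about 19% in these data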;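 further: 0% = DMSO alone and 100% = 87 µM carbachol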
#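 Material: zebrafish TRPN1-YFP in HEK293 cells; Doses: single test compound dose, 3 µM nominal, 0.3% DMSO; Timing: dye loading 1 h at 37 °C, then 30 min room temperature; Technique: intracellular calcium fluorescence with Fluo-8; Benchmarks: high carbachol 87 µM, low DMSO alone.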
# TRPML3 agonist: human TRPML3 channel agonists, primary screen, cell-based, HEK293 TRPML3-YFP, Fluo-8 calcium fluorescence, 3 µM. activation, % at 3 µM. 220,000 tested, 0.29% active. Mucolipin-3 (Homo sapiens), Q8TDD5. 100% = the carbachol control signal. AID 1448, 2008;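 active means activation above its plate's cutoff, the mean activation of the plate's test wells plus 3 SD, cut at about 12% in these data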;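 further: 0% = DMSO only wells and 100% = carbachol wells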
# Target sequence (Q8TDD5 whole entry, looked up): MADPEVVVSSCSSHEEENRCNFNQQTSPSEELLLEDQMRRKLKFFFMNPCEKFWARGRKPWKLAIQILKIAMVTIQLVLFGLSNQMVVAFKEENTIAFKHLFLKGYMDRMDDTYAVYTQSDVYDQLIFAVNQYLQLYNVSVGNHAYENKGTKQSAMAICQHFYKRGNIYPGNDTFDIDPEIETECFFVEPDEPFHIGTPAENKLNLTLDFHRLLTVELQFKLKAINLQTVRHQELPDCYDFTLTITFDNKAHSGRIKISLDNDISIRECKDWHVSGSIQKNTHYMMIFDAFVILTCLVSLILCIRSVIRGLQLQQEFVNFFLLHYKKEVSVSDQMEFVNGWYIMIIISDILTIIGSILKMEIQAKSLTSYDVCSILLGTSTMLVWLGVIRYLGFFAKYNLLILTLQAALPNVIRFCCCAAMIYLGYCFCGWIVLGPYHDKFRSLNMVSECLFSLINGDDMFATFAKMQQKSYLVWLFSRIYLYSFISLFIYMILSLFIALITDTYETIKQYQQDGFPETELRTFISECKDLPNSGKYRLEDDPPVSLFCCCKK
#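 Test system: TRPML3-YFP stable HEK293 cells. Doses: single point at 3 µM. Incubation: dye loading 1 h 37 °C then 30 min ambient, 125 s read. Signal: Fluo-8 calcium dye fluorescence, ex 470-495, em 515-575 nm. Measure: percent activation from peak-to-basal fluorescence ratio, scaled between DMSO and carbachol.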
# GPR7 antag: GPR7 receptor antagonists, primary screen, cell-based, fluorescence, single concentration | inhibition, % at 4.4 µM | AID 1861, 2009 | 290,000 tested, 1.1% active | GPR7-expressing cells, fluorescence antagonist assay; in the data active means inhibition above about 16%, passing the limit was not always enough;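 further: cells stimulated with the agonist NPW; 0% = agonist with vehicle and 100% = vehicle without agonist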
# CRFR2-BP antag: antagonists of CRF-BP/CRF-R2 complex, primary screen, cell-based, HEK293, calcium dye fluorescence, uHTS; CRF-induced calcium fluorescence; inhibition, % at 11.8 µM; 350,000 tested, 0.59% active; AID 588475, 2011;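 active means inhibition of the ligand-induced calcium signal above about 50% at the single tested concentration, limit read from the data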
# Starred values were filed as active, the others as inactive; . = no result shown.
SMILES,CRFR2-BP ag,TRPN1 ag,TRPML3 agonist,GPR7 antag,CRFR2-BP antag
Cc1sc(NC(=O)c2ccco2)c(C(c2cccnc2)N2CCC(C)CC2)c1C (configuration not stated),25,2,1,20*,-96
CC(=O)Nc1ccc(NC(=O)C(C)OC(=O)CCCOc2ccc(Cl)c(C)c2)cc1 (configuration not stated),1,.,.,-19,4
Cc1ccc(S(=O)(=O)N2c3ccccc3OCC2C(C)(C)C)cc1 (configuration not stated),4,-1,0,-12,90*
Cc1ccc(CN(C)C(=O)COC(=O)CSc2ccc(C(N)=O)cc2[N+](=O)[O-])cc1,-4,.,.,.,6
Cc1ccc(CN(C(=O)c2ccccc2C)C2CCS(=O)(=O)C2)o1 (configuration not stated),0,.,.,-22,-4
CCOC(=O)C1CCCN(S(=O)(=O)c2ccccc2)C1 (configuration not stated),-1,0,0,-13,78*
Cc1c(NC2=C(Cl)C(=O)N(c3ccccc3Cl)C2=O)c(=O)n(-c2ccccc2)n1C,2,0,1,-2,53*
CN(Cc1c(F)cccc1Cl)C(=O)C1=CC=CN2CCS(=O)(=O)N=C12,1,.,.,.,-3
COC1=C/C(=C/c2c(N)n3c(nc2=O)sc2cc(S(C)(=O)=O)ccc23)C=CC1=O,96*,6,3,-16,-87
Cc1ccc(N/C(N)=N/c2nc(CSc3nnc(C)s3)cc(=O)[nH]2)c(C)c1,-1,-1,0,31*,9
CC1=CC2=NC(=O)/C(=C\c3cc(C)n(-c4cccc(Cl)c4)c3C)C(=N)N2O1,-1,0,1,-12,-21
C/C(=N/N=C/c1ccc(N(C)C)cc1)c1ccccc1,2,-1,0,-4,19
COc1ccc(OCCn2c(C)nc3ccccc32)cc1,2,.,.,.,18
Cc1cc(C)cc(NC(=O)c2ccc(N3C(=O)C4CCCCC4C3=O)cc2)c1 (configuration not stated),-1,.,.,-15,75*
COc1ccc(S(=O)(=O)N2CCOCC2)cc1Br,-1,0,1,-4,12
CCCCNc1c(-c2ccc(SC(C)CC)cc2)nc2cnccn12 (configuration not stated),19,.,.,.,-14
CN(Cc1ccccc1)C(=O)c1ccccc1Br,-1,1,1,-13,1
COc1ccc(C(=O)c2cc([N+](=O)[O-])ccc2N2CCN(C)CC2)cc1,0,1,0,34*,-14
Cc1ccc(CCNC(=O)C2CCCN(S(=O)(=O)N3CC(C)CC(C)C3)C2)cc1 (configuration not stated),1,.,.,1,85*
CS(=O)(=O)c1ccc2c(c1)sc1nc(=O)c(/C=C3/C=CC(=O)C(O)=C3)c(N)n12,28,0,1,-11,-29
CCNc1c2c3c(cccc3n(C)c1=O)C(=O)c1ccccc1-2,179*,195*,88*,9,-158
CCCCCCCCCCn1c2c(c(=N)c3c1CCC3)CCC2,20,-1,0,77*,-41
COc1ccc(S(=O)(=O)N2CCCCCC2)cc1C(=O)NCCc1ccccc1,8,.,.,.,112*
CSc1nc2ccc(NC(=O)COc3ccccc3F)cc2s1,-2,.,.,.,-4
CC(NC(=O)C1CCCN1S(=O)(=O)c1cccc2nsnc12)c1ccccc1 (configuration not stated),-3,.,.,3,76*
SMILES,CRFR2-BP ag,TRPN1 ag,TRPML3 agonist,GPR7 antag,CRFR2-BP antag
CCCCN(C(=O)CSc1nnnn1C)c1c(N)n(Cc2ccccc2)c(=O)[nH]c1=O,6,-1,0,-1,5
O=C(CN1CCOCC1)Nc1ccc(Cl)cn1,-1,.,.,-8,18
CCCCOc1ccc(OC(=O)Nc2cc(Cl)ccc2OC)cc1,-6,-1,0,-13,81*
CC1CC(C)CN(C(=O)CNC(=O)c2ccc3ccccc3c2)C1 (configuration not stated),-1,.,.,-5,-12
CN(Cc1nc(-c2ccccn2)no1)S(=O)(=O)c1ccc(Cl)cc1,54*,0,1,-10,-128
COc1ccccc1CN1CCc2c([nH]c3ccccc23)C1,-1,.,.,2,-2
Cc1nc2ccccc2n1CCOc1ccc([N+](=O)[O-])cc1,-2,2,0,20,96*
CCOC(=O)N1CCN(CC(O)c2ccc3cc[nH]c3c2)CC1 (configuration not stated),58*,0,0,-13,-38
CCOC(=O)C(C)(C)N(Cc1cccc(C)c1)S(=O)(=O)c1ccc(Cl)c([N+](=O)[O-])c1,1,0,0,12,31
N#C/C(=C/c1ccc(-c2ccc([N+](=O)[O-])cc2)o1)c1nnc(N2CCOCC2)n1-c1ccccc1,176*,.,.,.,-164
CCN(c1ccccc1)S(=O)(=O)c1cc2c(cc1C)N(C)CCO2,-2,.,.,-11,25
COc1ccc(OC)c(-c2nnc3n2N=C(c2ccc(OC)c(OCC4CC4)c2)CS3)c1,0,.,.,.,59*
Cc1ccc(OCC(=O)N2CCN(c3nnc(-c4ccc(C)cc4)c4ccccc34)CC2)cc1,-1,-1,-1,-5,68*
CC(=O)C1=C(O)C(=O)N(c2cc(C(C)(C)C)on2)C1c1ccc(C(C)C)cc1 (configuration not stated),64*,0,1,-2,5
COC(=O)c1c(C)[nH]c(C(=O)C(C)OC(=O)c2cnc(C)cn2)c1C (configuration not stated),-1,.,.,.,1
O=C(Nc1ccc(Oc2cccnc2)nc1)c1ccc(C(F)(F)F)cc1,4,12,4,20*,55*
CN1c2ccccc2C(O)=C(C(=S)Nc2ccc(Cl)cc2)S1(=O)=O,0,5,2,5,59*
CCOc1ccc(NS(=O)(=O)c2ccc(C(=O)N3CC(C)OC(C)C3)cc2)cc1 (configuration not stated),108*,.,.,.,-27
COC(=O)C(NC(=O)c1ccc(F)cc1)(Nc1nc(C)cs1)C(F)(F)F (configuration not stated),-1,1,0,17*,-10
CCOc1ccc(S(=O)(=O)Nc2ccc(C(=O)N3CC(C)OC(C)C3)cc2)cc1 (configuration not stated),36,.,.,.,-19
CCOC(=O)CSC1=C(C#N)C(c2ccc(Cl)cc2)C(C(=O)OC)C(=O)N1 (configuration not stated),-3,-3,-1,-10,53*
COc1cc(/C=C(\C#N)c2nc3ccccc3n2C)cc(OC)c1O,52*,37*,17*,5,-61
CCOC(=O)c1oc2ccccc2c1COC(=O)CNC(=O)c1cccc(C)c1,-1,.,.,-16,-4
COc1ccc(C(=O)NNC(=S)NC(=O)c2ccc(Cl)cc2)cc1,117*,.,.,.,2
CCOc1ccccc1/C=C\c1nc(O)c([N+](=O)[O-])c(=O)[nH]1,-1,.,.,-4,-2
Cc1ccc(OCCC(=O)OCC(=O)NCCc2ccc(Cl)cc2)cc1,4,.,.,.,-15
Cc1cccc(OCc2nnc(SCC(=O)N(c3ccccc3)C3CCS(=O)(=O)C3)o2)c1 (configuration not stated),1,.,.,.,10
